Measurements from ChEMBL document CHEMBL2150901, “Synthesis and biological activity of tricyclic cycloalkylimidazo-, pyrimido- and diazepinopurinediones” (Eur J Med Chem, 2011).
Activity calls are given as the source filed them. The rule behind the calls is not given here.

Experiments:
[1] = system: Mus musculus; assay: Neurotoxicity in F1 albino mouse assessed as minimal motor impairment at 300 mg/kg, ip after 0.5 hrs by rotorod test; type: toxicity, organism-based; parameters: dose 300 mg/kg, route intraperitoneal; settings: in vivo
Procedure, shortened: (§1)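 Male albino F-1 mice (18–25 g), groups of 1–5 (rotorod 2–8). Compound given ip as a suspension in 0.5% methylcellulose at 30, 100 and 300 mg/kg. Seizures by maximal electroshock or subcutaneous pentylenetetrazole; neurotoxicity by rotorod. Read at 0.5 and 4 h, with some at 0.25, 1 and 2 h. Value is the minimum active dose, with protected (or toxic)/tested animals.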

[2] = system: Mus musculus; assay: Anticonvulsant activity in F1 albino mouse assessed as protection against subcutaneous pentylenetetrazole-induced seizures at 300 mg/kg, ip after 4 hrs; type: functional, organism-based; parameters: dose 300 mg/kg; procedure, shortened: as §1
[3] = system: Mus musculus; assay: Neurotoxicity in F1 albino mouse assessed as minimal motor impairment at 300 mg/kg, ip after 0.25 hrs by rotorod test; type: toxicity, organism-based; parameters: dose 300 mg/kg, route intraperitoneal; settings: in vivo; procedure, shortened: as §1
[4] = system: Rattus norvegicus; assay: Toxicity in Sprague-Dawley albino rat assessed as mortality following continuous seizures at >100 mg/kg, po; type: organism-based; settings: in vivo
[5] = system: Rattus norvegicus; assay: Anticonvulsant activity in Sprague-Dawley albino rat assessed as protection against maximal electroshock-induced seizures at 30 mg/kg, po after 0.5 hrs; type: functional, organism-based; parameters: dose 30 mg/kg
Procedure, shortened: (§2)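 Male Sprague-Dawley albino rats (100–150 g), groups of 4. Oral suspension in 0.5% methylcellulose/water. Protection assessed by maximal electroshock or subcutaneous pentylenetetrazole; motor impairment by rotorod. Time points 0.25–4 h. Value is protected (or toxic)/tested animals.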

[6] = system: Rattus norvegicus; assay: Anticonvulsant activity in Sprague-Dawley albino rat assessed as protection against maximal electroshock-induced seizures at 30 mg/kg, po after 2 hrs; type: functional, organism-based; parameters: dose 30 mg/kg; procedure, shortened: as §2
[7] = molecular target: Adenosine receptor A2a (Rattus norvegicus, UniProt P30543); assay: Displacement of [3H]MSX-2 from adenosine A2A receptor in rat brain striatal membrane; type: cell membranes
Chain of Adenosine receptor A2a (P30543 whole entry): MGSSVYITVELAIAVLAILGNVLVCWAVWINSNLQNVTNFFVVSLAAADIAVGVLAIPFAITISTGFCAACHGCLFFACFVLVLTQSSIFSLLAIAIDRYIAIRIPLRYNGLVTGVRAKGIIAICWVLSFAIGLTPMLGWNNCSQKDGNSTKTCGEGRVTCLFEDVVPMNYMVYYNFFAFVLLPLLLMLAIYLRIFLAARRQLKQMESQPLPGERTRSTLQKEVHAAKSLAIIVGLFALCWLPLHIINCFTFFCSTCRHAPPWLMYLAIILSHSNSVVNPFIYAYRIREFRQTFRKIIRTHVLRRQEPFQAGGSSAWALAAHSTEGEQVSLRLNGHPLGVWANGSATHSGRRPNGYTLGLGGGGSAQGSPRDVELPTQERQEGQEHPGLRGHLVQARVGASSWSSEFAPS

[8] = system: Rattus norvegicus; assay: Anticonvulsant activity in po dosed Sprague-Dawley albino rat assessed as protection against subcutaneous pentylenetetrazole-induced seizures; type: functional
[9] = system: Rattus norvegicus; assay: Anticonvulsant activity in Sprague-Dawley albino rat assessed as protection against subcutaneous pentylenetetrazole-induced seizures at 50 mg/kg, po after 1 hr; type: functional, organism-based; parameters: dose 50 mg/kg; procedure, shortened: as §2
[10] = molecular target: T1, Adenosine receptor A1 (Rattus norvegicus, UniProt P25099); assay: Displacement of [3H]CCPA from adenosine A1 receptor in rat brain cortical membrane; type: cell membranes
T1 sequence (P25099 whole entry): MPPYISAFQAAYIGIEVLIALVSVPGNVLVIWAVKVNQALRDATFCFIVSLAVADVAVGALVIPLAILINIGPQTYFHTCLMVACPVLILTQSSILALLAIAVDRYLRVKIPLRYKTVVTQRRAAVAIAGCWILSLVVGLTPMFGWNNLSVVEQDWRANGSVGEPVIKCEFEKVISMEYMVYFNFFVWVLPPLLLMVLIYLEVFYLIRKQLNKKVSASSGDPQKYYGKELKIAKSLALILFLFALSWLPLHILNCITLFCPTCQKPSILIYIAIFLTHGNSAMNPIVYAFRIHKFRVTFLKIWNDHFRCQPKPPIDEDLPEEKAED

[11] = system: Mus musculus; assay: Anticonvulsant activity in F1 albino mouse assessed as protection against maximal electroshock-induced seizures at 300 mg/kg, ip after 0.25 hrs; type: functional, organism-based; parameters: dose 300 mg/kg; procedure, shortened: as §1
[12] = system: Mus musculus; assay: Anticonvulsant activity in F1 albino mouse assessed as protection against maximal electroshock-induced seizures at 300 mg/kg, ip after 0.5 hrs; type: functional, organism-based; parameters: dose 300 mg/kg; procedure, shortened: as §1
[13] = system: Rattus norvegicus; assay: Anticonvulsant activity in Sprague-Dawley albino rat assessed as protection against subcutaneous pentylenetetrazole-induced seizures at 50 mg/kg, po after 0.25 hrs; type: functional, organism-based; parameters: dose 50 mg/kg; procedure, shortened: as §2
[14] = system: Mus musculus; assay: Anticonvulsant activity in F1 albino mouse assessed as protection against subcutaneous pentylenetetrazole-induced seizures at 300 mg/kg, ip after 1 hr; type: functional, organism-based; parameters: dose 300 mg/kg; procedure, shortened: as §1
[15] = system: Rattus norvegicus; assay: Neurotoxicity in Sprague-Dawley albino rat assessed as minimal motor impairment at 30 mg/kg, po after 0.25 hrs by rotorod test; type: toxicity, organism-based; parameters: dose 30 mg/kg, route oral; settings: in vivo; procedure, shortened: as §2
[16] = system: Rattus norvegicus; assay: Neurotoxicity in Sprague-Dawley albino rat assessed as minimal motor impairment at 30 mg/kg, po after 0.5 hrs by rotorod test; type: toxicity, organism-based; parameters: dose 30 mg/kg, route oral; settings: in vivo; procedure, shortened: as §2
[17] = system: Rattus norvegicus; assay: Anticonvulsant activity in Sprague-Dawley albino rat assessed as protection against subcutaneous pentylenetetrazole-induced seizures at 50 mg/kg, po after 4 hrs; type: functional, organism-based; parameters: dose 50 mg/kg; procedure, shortened: as §2
[18] = system: Mus musculus; assay: Neurotoxicity in F1 albino mouse assessed as minimal motor impairment at 300 mg/kg, ip after 1 hr by rotorod test; type: toxicity, organism-based; parameters: dose 300 mg/kg, route intraperitoneal; settings: in vivo; procedure, shortened: as §1
[19] = system: Mus musculus; assay: Anticonvulsant activity in F1 albino mouse assessed as protection against maximal electroshock-induced seizures at 300 mg/kg, ip after 4 hrs; type: functional, organism-based; parameters: dose 300 mg/kg; procedure, shortened: as §1
[20] = system: Rattus norvegicus; assay: Anticonvulsant activity in Sprague-Dawley albino rat assessed as protection against maximal electroshock-induced seizures at 30 mg/kg, po after 1 hr; type: functional, organism-based; parameters: dose 30 mg/kg; procedure, shortened: as §2
[21] = system: Mus musculus; assay: Neurotoxicity in F1 albino mouse assessed as minimal motor impairment at 300 mg/kg, ip after 4 hrs by rotorod test; type: toxicity, organism-based; parameters: dose 300 mg/kg, route intraperitoneal; settings: in vivo; procedure, shortened: as §1
[22] = system: Rattus norvegicus; assay: Neurotoxicity in Sprague-Dawley albino rat assessed as minimal motor impairment at 30 mg/kg, po after 4 hrs by rotorod test; type: toxicity, organism-based; parameters: dose 30 mg/kg, route oral; settings: in vivo
Procedure, shortened: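 Male Sprague-Dawley albino rats (100–150 g), groups of 4, dosed orally with a suspension in 0.5% methylcellulose/water. Neurotoxicity was scored as minimal motor impairment on the rotorod at 0.25, 0.5, 1 and 4 h. Results are reported as animals showing toxicity per animals tested.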

[23] = system: Rattus norvegicus; assay: Anticonvulsant activity in Sprague-Dawley albino rat assessed as protection against subcutaneous pentylenetetrazole-induced seizures at 50 mg/kg, po after 0.5 hrs; type: functional, organism-based; parameters: dose 50 mg/kg; procedure, shortened: as §2
[24] = system: Rattus norvegicus; assay: Anticonvulsant activity in Sprague-Dawley albino rat assessed as protection against maximal electroshock-induced seizures at 30 mg/kg, po after 4 hrs; type: functional, organism-based; parameters: dose 30 mg/kg; procedure, shortened: as §2
[25] = system: Rattus norvegicus; assay: Anticonvulsant activity in po dosed Sprague-Dawley albino rat assessed as protection against maximal electroshock-induced seizures; type: functional
[26] = system: Mus musculus; assay: Anticonvulsant activity in F1 albino mouse assessed as protection against maximal electroshock-induced seizures at 300 mg/kg, ip after 1 hr; type: functional, organism-based; parameters: dose 300 mg/kg; procedure, shortened: as §1
[27] = system: Rattus norvegicus; assay: Neurotoxicity in Sprague-Dawley albino rat assessed as minimal motor impairment at 30 mg/kg, po after 1 hr by rotorod test; type: toxicity, organism-based; parameters: dose 30 mg/kg, route oral; settings: in vivo; procedure, shortened: as §2
[28] = species: Rattus norvegicus; assay: Selectivity ratio of Ki for adenosine A1 receptor in rat brain cortical membrane to Ki for adenosine A2A receptor in rat brain striatal membrane; type: cell membranes
Procedure, shortened: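 Ki ratios from radioligand competition binding. Rat A1 used brain cortical membranes and rat A2A used brain striatal membranes. Human A1 and A2A used membranes of CHO cells expressing the receptors. A1 radioligand [³H]CCPA; A2A radioligand [³H]MSX-2. Potent compounds were tested at 6–7 concentrations spanning 3 orders of magnitude.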

[29] = system: Mus musculus; assay: Anticonvulsant activity in F1 albino mouse assessed as protection against subcutaneous pentylenetetrazole-induced seizures at 300 mg/kg, ip after 0.25 hrs; type: functional, organism-based; parameters: dose 300 mg/kg; procedure, shortened: as §1
[30] = system: Mus musculus; assay: Anticonvulsant activity in F1 albino mouse assessed as protection against subcutaneous pentylenetetrazole-induced seizures at 100 mg/kg, ip after 0.5 hrs; type: functional, organism-based; parameters: dose 100 mg/kg; procedure, shortened: as §1
[31] = system: Mus musculus; assay: Anticonvulsant activity in F1 albino mouse assessed as protection against subcutaneous pentylenetetrazole-induced seizures at 100 mg/kg, ip after 0.25 hrs; type: functional, organism-based; parameters: dose 100 mg/kg; procedure, shortened: as §1
[32] = system: Mus musculus; assay: Anticonvulsant activity in F1 albino mouse assessed as protection against subcutaneous pentylenetetrazole-induced seizures at 100 mg/kg, ip after 1 hr; type: functional, organism-based; parameters: dose 100 mg/kg; procedure, shortened: as §1
[33] = system: Mus musculus; assay: Anticonvulsant activity in F1 albino mouse assessed as protection against subcutaneous pentylenetetrazole-induced seizures at 300 mg/kg, ip after 0.5 hrs; type: functional, organism-based; parameters: dose 300 mg/kg; procedure, shortened: as §1
[34] = system: Rattus norvegicus; assay: Anticonvulsant activity in po dosed Sprague-Dawley albino rat assessed as protection against subcutaneous pentylenetetrazole-induced seizures after 0.25 hrs; type: functional
[35] = system: Rattus norvegicus; assay: Anticonvulsant activity in Sprague-Dawley albino rat assessed as protection against subcutaneous pentylenetetrazole-induced seizures at 50 mg/kg, po after 2 hrs; type: functional, organism-based; parameters: dose 50 mg/kg; procedure, shortened: as §2
[36] = system: Rattus norvegicus; assay: Toxicity in Sprague-Dawley albino rat assessed as mortality following continuous seizures at 50 mg/kg, po after 0.25 hrs; type: organism-based; parameters: dose 50 mg/kg, route oral; settings: in vivo
Procedure, shortened: (§3)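 Male Sprague-Dawley albino rats (100–150 g), in groups of 4, were given an oral suspension in 0.5% methylcellulose/water. The event recorded was death following continuous seizures, given as animals affected per animals tested.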

[37] = system: Rattus norvegicus; assay: Toxicity in Sprague-Dawley albino rat assessed as mortality following continuous seizures at 50 mg/kg, po after 0.5 hrs; type: organism-based; parameters: dose 50 mg/kg, route oral; settings: in vivo; procedure, shortened: as §3
[38] = system: Rattus norvegicus; assay: Toxicity in Sprague-Dawley albino rat assessed as mortality following continuous seizures at 50 mg/kg, po after 4 hrs; type: organism-based; parameters: dose 50 mg/kg, route oral; settings: in vivo; procedure, shortened: as §3
[39] = system: Rattus norvegicus; assay: Toxicity in Sprague-Dawley albino rat assessed as mortality following continuous seizures at 50 mg/kg, po after 1 hr; type: organism-based; parameters: dose 50 mg/kg, route oral; settings: in vivo; procedure, shortened: as §3

SMILES | Activity [1] | Activity [2] | Activity [3] | Activity [5] | Activity [6] | Ki [7] [nM] | Ki [10] [nM] | Activity [11] | Activity [12] | Activity [13] | Activity [15] | Activity [16] | Activity [18] | Activity [19] | Activity [20] | Activity [21] | Activity [22] | Activity [24] | Activity [26] | Activity [27] | also measured
Cn1c(=O)c2c(nc3n2CCCCN3CC2CCCCC2)n(C)c1=O | Non-toxic | inactive | Non-toxic | inactive | inactive | 3500 | 5180 | inactive | Active | inactive | Non-toxic | Non-toxic | Non-toxic | inactive | inactive | Non-toxic | Non-toxic | inactive | inactive | Non-toxic | Activity [4]: Toxic; ED50 [8]: > 100 mg/kg; Activity [9]: inactive; Activity [14]: inactive; Activity [17]: inactive; Activity [23]: Active; ED50 [25]: > 250 mg/kg; Ratio Ki [28]: 1; Activity [29]: inactive; Activity [30]: Active
Cn1c(=O)c2c(nc3n2CCCN3CC2CCCCC2)n(C)c1=O | Non-toxic | inactive | Non-toxic | inactive | inactive | 610 | 2490 | inactive | inactive | Active | Non-toxic | Non-toxic | Non-toxic | inactive | inactive | Non-toxic | Non-toxic | inactive | inactive | Non-toxic | Activity [31]: Active; Activity [9]: Active; Activity [17]: Active; Activity [32]: inactive; Activity [33]: Active; ED50 [34]: > 200 mg/kg; Activity [35]: inactive; Activity [23]: Active; Ratio Ki [28]: 4
CC1CCC(N2CCCCn3c2nc2c3c(=O)n(C)c(=O)n2C)CC1 (mixture of isomers) | Non-toxic | inactive | Non-toxic | inactive | inactive | 830 | 3440 | inactive | inactive | inactive | Non-toxic | Non-toxic | Non-toxic | inactive | inactive | Non-toxic | Non-toxic | inactive | inactive | Non-toxic | Activity [36]: Toxic; Activity [31]: Active; Activity [37]: Toxic; Activity [38]: Toxic; Activity [32]: Active; Activity [33]: Active; Activity [35]: inactive; Activity [39]: Toxic; Ratio Ki [28]: 4
